One may read the IC50 as the concentration that inhibits the measured activity by half. One may read the inhibition as the share of the control response that was lost under treatment. In general, Kd refers to the concentration at which binding is half-saturated. The term CC50 denotes the concentration giving 50% cytotoxicity. One may read the half-life as how long it takes for the measured level to halve.

We go through 10 compounds from ChEMBL document CHEMBL1671666, “Anti-human immunodeficiency virus activity, cross-resistance, cytotoxicity, and intracellular pharmacology of the 3'-azido-2',3'-dideoxypurine nucleosides” (Antimicrob Agents Chemother, 2009).

Data set [1] deals with HepG2. Put plainly: Mitochondrial toxicity in human HepG2 cells assessed as percent lactic acid production at 10 uM after 14 days by real-time PCR relative to beta-actin DNA. The format is cell-based. To be noted: hepg2, 336 h. In a few lines: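 HepG2 cells cultured 14 days with 10 or 100 μM NRTI. Lactic acid quantified with a D-/L-lactic acid enzymatic test kit and expressed relative to β-actin DNA and to untreated control.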
Background: In qPCR the cycle at which signal appears reflects the starting amount.

Data set [2] deals with Human immunodeficiency virus 1. In words: Antiviral activity against HIV1 infected in human HeLa P4/R5 cells assessed as inhibition of viral replication. The settings on record: Human immunodeficiency virus 1, HeLa. It counts as functional, organism-based. A digest of the protocol:
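Single-cycle assay in P4/R5 HeLa cells carrying an HIV LTR-driven, Tat-activated β-galactosidase gene. Cells kept in phenol red-free DMEM with 10% FBS and 0.5 μg/ml puromycin. Virus stock titred on these cells by threefold endpoint dilution (Reed-Muench). At least three independent experiments.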

The test system of data set [3] is beta-actin DNA. Put plainly: Mitochondrial toxicity in human HepG2 cells assessed as percent inhibition of beta-actin DNA at 10 uM after 14 days by real-time PCR. The format is cell-based. In a few lines: (§1)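 Low-passage HepG2 cells seeded at 5,000 cells/well on collagen-coated plates and cultured 14 days with 10 or 100 μM NRTI. mtDNA and β-actin DNA quantified by real-time PCR in duplicate; mtDNA normalized to β-actin and expressed relative to untreated cells. At least two independent experiments; ranges given.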

For data set [4], the system named is HepG2. In words: Mitochondrial toxicity in human HepG2 cells assessed as percent mitochondrial DNA production at 10 uM after 14 days by real-time PCR relative to control. The format is cell-based. To be noted: hepg2, 336 h. A digest of the protocol: as §1
In data set [5] the test system is Human immunodeficiency virus 1. In words: Antiviral activity against HIV1 infected in human PBMC assessed as inhibition of viral replication. It counts as functional, organism-based. In a few lines: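 PBMC from healthy seronegative donors, isolated on a Ficoll-Hypaque gradient and stimulated with PHA for 2-3 days before infection. At least three independent experiments.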

The test system of data set [6] is Human immunodeficiency virus 1. Put plainly: Antiviral activity against HIV1 infected in human MT2 cells assessed as inhibition of viral replication. It counts as functional, organism-based. To be noted: Human immunodeficiency virus 1, MT2.
Data set [7] deals with mitochondrial DNA. Put plainly: Mitochondrial toxicity in human HepG2 cells assessed as percent inhibition of mitochondrial DNA at 10 uM after 14 days by real-time PCR. It counts as cell-based. A digest of the protocol:
as §1

For data set [8], the target named is Human immunodeficiency virus type 1 reverse transcriptase (Human immunodeficiency virus 1) (UniProt Q72547). Put plainly: Activity at HIV1 reverse transcriptase measured after 30 mins. In a few lines: (§2)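 Pre-steady-state rapid quench with purified WT HIV-1 RT. Quenched with 0.5 M EDTA between 10 ms and 30 min. Products resolved on 7 M urea-16% polyacrylamide gels. Gives kpol and Kd; selectivity = (kpol/Kd)dNTP/(kpol/Kd)NRTI-TP. At least three independent experiments, mean ± SD.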

For data set [9] the target is unchanged. Put plainly: Ratio of Kpol to Kd for HIV1 reverse transcriptase. A digest of the protocol: as §2
The target in data set [10] is Human immunodeficiency virus type 1 reverse transcriptase (Human immunodeficiency virus 1, UniProt Q72547). In words: Binding affinity to HIV1 reverse transcriptase. In a few lines:
as §2

For data set [11], the system named is PBMC. Put plainly: Drug level in PHA-stimulated human PBMC measured per 10^6 cells at 10 uM after 12 hrs by LC-MS analysis. It counts as ADME, cell-based. In a few lines: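 PHA-stimulated human PBMC (24-30 × 10⁶ cells) exposed to a range of nucleoside concentrations for 12 h at 37°C in 5% CO2. […] Triphosphate reported in pmol/10⁶ cells. At least three experiments, mean ± SD.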

Data set [12] can be described thus: Cytotoxicity against human HeLa P4/R5 cells.
The nature of data set [13]: Cytotoxicity against human MT2 cells after 2 to 4 days by MTT assay. It counts as cell-based. In a few lines:
(§3)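 Log-phase cells seeded at 5 × 10³ to 5 × 10⁴ cells/well with 10-fold serial compound dilutions. Incubated 2-4 days; viability read by MTT staining. CC50 from concentration-response curves by the median effect method. Mean of at least three independent experiments.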
A general note: Formazan colour is commonly taken as a measure of viable cells.

In data set [14] the test system is Human immunodeficiency virus 1. In words: Antiviral activity against HIV1 harboring reverse transcriptase K65R mutant infected in human HeLa P4/R5 cells assessed as inhibition of viral replication. It counts as functional, organism-based. The settings on record: Human immunodeficiency virus 1, HeLa. A digest of the protocol:
(§4)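 Single-replication-cycle assay in P4/R5 cells: HeLa stably carrying a Tat-activated β-galactosidase gene under an HIV LTR promoter, grown in phenol red-free DMEM with 10% FBS and 0.5 μg/ml puromycin. Virus stocks were titred in P4/R5 cells by threefold endpoint dilution (Reed–Muench).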

Data set [15] concerns Human immunodeficiency virus 1. In words: Antiviral activity against HIV1 harboring reverse transcriptase M41L/L210W/T215Y mutant infected in human HeLa P4/R5 cells assessed as inhibition of viral replication. To be noted: Human immunodeficiency virus 1, HeLa. The format is functional, organism-based. In a few lines:
as §4

Data set [16] concerns Human immunodeficiency virus 1. In words: Antiviral activity against HIV1 harboring reverse transcriptase D67N/K70R/T215F/K219Q mutant infected in human HeLa P4/R5 cells assessed as inhibition of viral replication. To be noted: Human immunodeficiency virus 1, HeLa. It counts as functional, organism-based. A digest of the protocol: as §4
Data set [17] concerns Human immunodeficiency virus 1. Put plainly: Antiviral activity against HIV1 harboring reverse transcriptase L74V mutant infected in human HeLa P4/R5 cells assessed as inhibition of viral replication. It counts as functional, organism-based. To be noted: Human immunodeficiency virus 1, HeLa. A digest of the protocol: as §4
Data set [18] relates to Human immunodeficiency virus 1. Put plainly: Antiviral activity against HIV1 harboring reverse transcriptase M184V mutant infected in human HeLa P4/R5 cells assessed as inhibition of viral replication. The format is functional, organism-based. The settings on record: Human immunodeficiency virus 1, HeLa. In a few lines:
as §4

Data set [19] is described as follows: Cytotoxicity against human PBMC after 2 to 4 days by MTT assay. The format is cell-based. In a few lines:
as §3

A short description of data set [20]: Cytotoxicity against african green monkey Vero cells after 2 to 4 days by MTT assay. The format is cell-based. The settings on record: chlorocebus sabaeus. A digest of the protocol: as §3
In data set [21] the test system is Human immunodeficiency virus 1. In words: Antiviral activity against HIV1 harboring reverse transcriptase diserine insert between residues 69 and 70 infected in human HeLa P4/R5 cells assessed as inhibition of viral replication. It counts as functional, organism-based. To be noted: Human immunodeficiency virus 1, HeLa. In a few lines: as §4
Data set [22] can be described thus: Cytotoxicity against human CEM cells after 2 to 4 days by MTT assay. It counts as cell-based. The settings on record: CEM cells (CCRF-CEM). In a few lines:
as §3

For data set [23], the system named is Human immunodeficiency virus 1. In words: Antiviral activity against HIV1 harboring reverse transcriptase Q151M mutant infected in human HeLa P4/R5 cells assessed as inhibition of viral replication. To be noted: Human immunodeficiency virus 1, HeLa. The format is functional, organism-based. A digest of the protocol:
as §4

For data set [24], the system named is Human immunodeficiency virus 1. In words: Antiviral activity against HIV1 harboring reverse transcriptase M41L/D67N/K70R/T215F/K219Q mutant infected in human HeLa P4/R5 cells assessed as inhibition of viral replication. It counts as functional, organism-based. The settings on record: Human immunodeficiency virus 1, HeLa. In a few lines: as §4
Data set [25] relates to Human immunodeficiency virus 1. In words: Antiviral activity against HIV1 harboring reverse transcriptase M41L/D67N/K70R/L210W/T215Y/K219Q mutant infected in human HeLa P4/R5 cells assessed as inhibition of viral replication. The format is functional, organism-based. The settings on record: Human immunodeficiency virus 1, HeLa. In a few lines:
as §4

Data set [26] is described as follows: Half life in PHA-stimulated human PBMC after 12 hrs by LC-MS analysis. It counts as ADME, cell-based.
Data set [27] deals with Human immunodeficiency virus type 1 reverse transcriptase (Human immunodeficiency virus 1) (UniProt Q72547). In words: Selectivity, ratio of Kpol to Kd for dGTP to Kpol to Kd for compound at HIV1 reverse transcriptase. In a few lines:
as §2

For data set [28] the target is unchanged. In words: Selectivity, ratio of Kpol to Kd for TTP to Kpol to Kd for compound at HIV1 reverse transcriptase. In a few lines: as §2
For data set [29] the target is unchanged. Put plainly: Selectivity, ratio of Kpol to Kd for dATP to Kpol to Kd for compound at HIV1 reverse transcriptase. In a few lines:
as §2

Where a name gives a salt, the structure may show the parent alone.

Consider `Nc1ccn([C@H]2CC[C@@H](CO)O2)c(=O)n1` [ZALCITABINE], for which the values for the Activity in data set [1] and in data set [4] were 170% and 0.3%, respectively. Also, the IC50 was found to be 1400 nM in data set [2], 200 nM in [5] and 130 nM in data set [6]. Also, the figures for the inhibition at 336 h, 10 µM in data set [3] and in [7] were 61.4% and 99.9%, respectively.

Take `Nc1nc2c(ncn2[C@H]2C[C@H](O)[C@@H](COP(=O)(O)OP(=O)(O)OP(=O)(O)O)O2)c(=O)[nH]1` [DEOXYGUANOSINE TRIPHOSPHATE]: the Activity in data set [8] amounted to 7.5 s⁻¹. Moreover, the Ratio in data set [9] is 1.8 µM⁻¹ s⁻¹. This compound came in with a dissociation constant Kd in data set [10] of 4200 nM.

Consider `Nc1nc(NC2CC2)c2ncn([C@H]3C=C[C@@H](CO)C3)c2n1` [ABACAVIR SULFATE], for which the results for the IC50 in data set [2], in data set [5] and in data set [6] were 6200 nM, 910 nM and 4800 nM, respectively.

`[N-]=[N+]=N[C@H]1C[C@H](n2cnc3c(=O)[nH]c(N)nc32)O[C@@H]1CO` came in with a Drug uptake in [11] of 0.2 pmol.

In the case of `Cc1cn([C@H]2C[C@H](N=[N+]=[N-])[C@@H](CO)O2)c(=O)[nH]c1=O` [ZIDOVUDINE], the half-maximal cytotoxic concentration (CC50) is above 270000 nM in [12]; 150000 nM in [13]; above 100000 nM in [19]; above 100000 nM in [20]; 86200 nM in [22]. Further, the half-maximal inhibitory concentration (IC50) in data set [14] turned out to be 210 nM; in data set [2] it was 190 nM; in data set [15], 10400 nM; in [16] it was 11900 nM; in data set [17] it was 210 nM; in data set [18], 180 nM. For the same compound, the concentration for half-maximal inhibition (IC50) in [21] was 205000 nM; in data set [6] it was 31 nM; in data set [23] it was 214000 nM; in data set [24], 96700 nM; in data set [25], 58600 nM.

`[N-]=[N+]=N[C@H]1C[C@H](n2cnc3c(=O)[nH]c(N)nc32)O[C@@H]1COP(=O)(O)OP(=O)(O)OP(=O)(O)O` had a half-life in [26] of 8.9 h. In data set [8], the Activity is 4.8 s⁻¹. Also, the Ratio in data set [9] worked out at 1.7 µM⁻¹ s⁻¹. Moreover, in data set [10], the Kd turned out to be 2800 nM. The Selectivity ratio in data set [27] turned out to be 1.1.

`Cc1cn([C@H]2C=C[C@@H](COP(=O)(O)OP(=O)(O)OP(=O)(O)O)O2)c(=O)[nH]c1=O` [STAVUDINE TRIPHOSPHATE]: in [28], the Selectivity ratio was found to be 2.6. Further, in data set [8], the Activity is 4.3 s⁻¹. Also, the Ratio in data set [9] worked out at 1.6 µM⁻¹ s⁻¹. The same compound registered a Kd in data set [10] of 2700 nM.

In data set [8], `Cc1cn([C@H]2C[C@H](O)[C@@H](COP(=O)(O)OP(=O)(O)OP(=O)(O)O)O2)c(=O)[nH]c1=O` [DEOXYTHYMIDINE_TRIPHOSPHATE] had an Activity of 9.2 s⁻¹. Moreover, in data set [9], the Ratio worked out at 4.2 µM⁻¹ s⁻¹. In data set [10], this compound gave a dissociation constant (Kd) of 2200 nM.

Regarding `[N-]=[N+]=N[C@H]1C[C@H](n2cnc3c(N)ncnc32)O[C@@H]1COP(=O)(O)OP(=O)(O)OP(=O)(O)O`, in [29], the Selectivity ratio was determined as 0.7. Also, the Activity in data set [8] came out at 23.2 s⁻¹. Besides, the Ratio in [9] was 10.2 µM⁻¹ s⁻¹. The compound further displayed a Kd in data set [10] of 2300 nM.

For `Nc1ccn([C@H]2C[C@H](O)[C@@H](COP(=O)(O)OP(=O)(O)OP(=O)(O)O)O2)c(=O)n1`, the Activity in [8] stood at 1.2 s⁻¹. Moreover, in data set [9], the Ratio stood at 1.1 µM⁻¹ s⁻¹.
